NR2E3 ag-1: NR2E3 agonists in two-hybrid cells, primary screen, cell-based, luminescence, CHO-S, Gal4-NCOR/VP16-NR2E3 | luciferase | AID 602229, 2012 | inhibition of corepressor binding, % at 3.98 µM | hit rate 0.35% among 360,000 | Photoreceptor-specific nuclear receptor (Homo sapiens), Q9Y5X4;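 active = inhibition above the mean of all tested compounds plus 3 SD, cut at about 70% in these data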;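 also: higher means lower luciferase signal from less NR2E3 corepressor binding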
GalR3 antagonist: GalR3 antagonists in HEK293 cells, primary screen, cell-based, fluorescence readout. inhibition, % at 3 µM. hit rate 0.44% among 360,000. HEK293 GalR3-CNG cAMP membrane potential fluorescence; galR3 body fused to GalR1 C-terminus. AID 651719, 2012;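 active = inhibition above the screen-wide average plus 3 SD, cut at about 13% in these data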;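 also: forskolin and galanin both at EC90 stimulate the cells; cAMP rise reported by CNG channel membrane potential dye signal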
Target sequence (O60755 1-299 limits assumed): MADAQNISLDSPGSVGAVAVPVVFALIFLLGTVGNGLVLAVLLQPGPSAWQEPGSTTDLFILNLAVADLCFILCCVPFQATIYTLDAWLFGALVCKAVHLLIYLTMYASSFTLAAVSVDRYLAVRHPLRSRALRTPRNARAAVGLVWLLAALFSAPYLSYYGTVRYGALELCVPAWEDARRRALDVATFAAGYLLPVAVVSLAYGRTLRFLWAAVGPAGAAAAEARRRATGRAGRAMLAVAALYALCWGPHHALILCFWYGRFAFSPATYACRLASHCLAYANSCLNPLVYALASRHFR
NR2E3 ag-2: inhibitors of NR2E3-RetCOR corepressor binding, primary screen, NR2E3 agonist project, biochemical, TR-FRET, GST-NR2E3, biotin-RetCOR; Photoreceptor-specific nuclear receptor (Homo sapiens), Q9Y5X4; 1536-well; inhibition of corepressor binding, % at 4.78 µM; hit rate 0.12% among 320,000; AID 2300, 2010;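 active = percent inhibition above the cutoff of mean plus 3 SD of all tested compounds, set per screening campaign, cut at about 20% in these data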
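Format: 1536-well format; test system: GST-NR2E3 and biotin-RetCOR proteins; read-out basis: percent inhibition of TR-FRET ratio; timing: 5 h incubation at 4 °C; detection: time-resolved FRET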
COUP-TFII inh: NR2F2 transcriptional activity inhibitors, primary screen, cell-based, luciferase reporter, HEK293T, luminescence | COUP transcription factor 2 (Homo sapiens), P24468 | inhibition, % at 8.6 µM | AID 686940, 2013 | HEK293T NGFI-A luciferase reporter | hit rate 0.7% among 370,000;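 active = inhibition above a per-plate cutoff, mean inhibition of test wells between control levels plus 3 SD, cut at about 38% in these data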;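 also: cells cotransfected with COUP-TFII expression vector driving the NGFI-A reporter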
Target sequence (P24468 whole entry, looked up): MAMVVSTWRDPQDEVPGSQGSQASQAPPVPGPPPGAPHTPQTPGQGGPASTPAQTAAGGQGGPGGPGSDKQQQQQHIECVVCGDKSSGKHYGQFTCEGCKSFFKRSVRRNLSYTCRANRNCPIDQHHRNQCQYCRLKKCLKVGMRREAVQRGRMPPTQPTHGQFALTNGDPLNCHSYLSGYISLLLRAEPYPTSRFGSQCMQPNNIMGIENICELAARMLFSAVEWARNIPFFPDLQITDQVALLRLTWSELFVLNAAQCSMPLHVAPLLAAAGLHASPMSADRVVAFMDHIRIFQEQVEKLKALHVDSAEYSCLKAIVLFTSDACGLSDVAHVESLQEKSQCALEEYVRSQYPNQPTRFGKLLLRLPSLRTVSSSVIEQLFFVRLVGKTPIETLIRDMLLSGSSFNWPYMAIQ
SMARCA2 activ: SMARCA2 (BRM) function activators, primary screen, cell-based, luminescence, high throughput; AID 652017, 2013; activation, % at 9.1 µM; hit rate 1% among 370,000; MG213 cells, MMTV-luciferase reporter, dexamethasone, overnight; in the data active = activation above about 7.8%
SMARCA2 conf: SMARCA2 (BRM) function activators, confirmation, cell-based, luminescence, triplicate; activation, % at 9.1 µM; hit rate 30% among 3,500; shares compounds with SMARCA2 activ; MG213 cells, MMTV-luciferase with dexamethasone, overnight; MG213 cells expressing E1A, Rb sequestered; DMSO wells 0%, reference activator 100%; AID 652260, 2013;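 active = activation above its plate's cutoff, the mean activation of tested wells plus 3 SD, cut at about 7.9% in these data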
VP16 Luc act: GAL4-VP16 luciferase reporter activation, counter-screen for SMARCA2 (BRM) activator project, cell-based, pG5luc, luminescence, high throughput | shares compounds with SMARCA2 activ | HEK293 GAL4-VP16 pG5luc reporter; scaled: DMSO wells 0%, SAHA wells 100% | activation, % at 9.1 µM | hit rate 41% among 3,500 | AID 686939, 2013;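 active = activation above the solvent-only control well mean plus 3 SD, averaged across control plates, cut at about 5.2% in these data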
Of the large screens only hits and unclear results are named; the others gave an inactive call (follow-up assays come after a bar, where shown). This is a sample that favours compounds with a hit; in the whole collection about 2.2% have one here.

COc1ccc(OCC(=O)OC(C)CN2CCOCC2)cc1 (stereo not drawn)	SMARCA2 activ 8.8 | SMARCA2 conf inactive | VP16 Luc act inactive
O=C1c2ccccc2NC(c2ccccc2Br)N1CCCN1CCOCC1 (stereo not drawn)	SMARCA2 activ 8.1 | SMARCA2 conf inactive | VP16 Luc act inactive
CCn1c(SCC(=O)c2cccs2)nnc1-c1cccs1	none
Cc1ccc(C(=O)C2=C(O)C(=O)N(Cc3cccnc3)C2c2ccc(Cl)cc2)o1 (stereo not drawn)	none
Cc1nn(C)cc1CNC(=O)Nc1ccc(Cl)c(Cl)c1	SMARCA2 activ 8.0 | SMARCA2 conf inactive | VP16 Luc act 6.9
N#Cc1cc(C#N)c(N2CCN(c3ccccn3)CC2)nc1N	SMARCA2 activ 9.1 | SMARCA2 conf 16 | VP16 Luc act 11
Nc1ccc2ccc(N)cc2c1	SMARCA2 activ 13 (no result: NR2E3 ag-1, NR2E3 ag-2) | SMARCA2 conf inactive | VP16 Luc act inactive
CCc1sc(C(=O)NCc2ccco2)cc1Br	none
CCCn1nnc(NC(=O)c2ccc(Cl)cc2Cl)n1	SMARCA2 activ 14 | SMARCA2 conf inactive | VP16 Luc act 7.8
Clc1ccc(-c2csc(Nc3ccccc3)[n+]2Cc2ccco2)c(Cl)c1	SMARCA2 activ 9.0 (no result: NR2E3 ag-2) | SMARCA2 conf inactive | VP16 Luc act 6.1
CC(=O)N1CCN(c2ccnc3cc(Cl)ccc23)CC1	SMARCA2 activ 11 | SMARCA2 conf inactive | VP16 Luc act inactive
COc1ccc(C(=O)CSc2nccn2C)cc1	SMARCA2 activ 11 | SMARCA2 conf inactive | VP16 Luc act inactive
COC(=O)c1cccc(NS(C)(=O)=O)c1C	none
Cc1ccc(-c2noc(CSc3ccccc3)n2)cc1	SMARCA2 activ 9.3 | SMARCA2 conf inactive | VP16 Luc act 8.2
Cc1ccc(N/C=C(\C2OC(=O)c3ccccc32)[N+](=O)[O-])c(C)c1 (stereo not drawn)	none
O=C(Nc1ccccc1)c1ccccc1OCc1ccc(F)cc1	none
CCC(C)NS(=O)(=O)c1ccc2[nH]c(=O)oc2c1 (stereo not drawn)	none (no result: NR2E3 ag-1, GalR3 antagonist, NR2E3 ag-2)
COc1ccccc1OCCNC(=O)CNC(=O)c1ccc(C(C)(C)C)cc1	none
COC(=O)[C@]12C[C@H](CC(=O)NCc3ccccc3)C(=O)N(CCc3ccc(OC)c(OC)c3)C1=C[C@H](C1CCCC1)O[C@@H]2C	none (no result: NR2E3 ag-1, GalR3 antagonist, NR2E3 ag-2)
COC(=O)[C@]12C[C@H](CC(=O)N3CCCC3)C(=O)N(Cc3ccc(Cl)cc3Cl)C1=C[C@H](C(C)(C)C)O[C@@H]2C	none (no result: NR2E3 ag-1, GalR3 antagonist, NR2E3 ag-2)
Cc1occc1C(=O)N/N=C/c1ccc[nH]1	SMARCA2 activ 8.2 | SMARCA2 conf inactive | VP16 Luc act inactive
CC1CCc2c(sc(/N=C/c3ccco3)c2C(N)=O)C1 (stereo not drawn)	SMARCA2 activ 8.8 | SMARCA2 conf inactive | VP16 Luc act 6.2
CCc1cccc(CC)c1NC(=O)C(CC)Sc1nc2ccncc2[nH]1 (stereo not drawn)	SMARCA2 activ 8.3 | SMARCA2 conf inactive | VP16 Luc act inactive
Cc1ccc(OCC(=O)Nc2cccc(C)n2)c(C)c1	SMARCA2 activ 11 | SMARCA2 conf inactive | VP16 Luc act 12
COc1ccc(-c2nc(CCl)cs2)cc1OC	none
CC(Oc1ccc(Cl)cc1Cl)C(=O)Nc1ccc(O)cc1 (stereo not drawn)	none
COc1ccc(NC(=O)c2ccc(Oc3ncccn3)cc2)cc1	SMARCA2 activ 9.4 | SMARCA2 conf inactive | VP16 Luc act inactive
COc1ccc(C(C(=O)N(C)C2CCCC2)N(Cc2ccc(F)cc2)C(=O)c2sccc2Cl)cc1OC (stereo not drawn)	none (no result: NR2E3 ag-1, GalR3 antagonist, NR2E3 ag-2)
CN(C)c1ccc(NC(=O)Nc2cccc(Cl)c2)cc1	SMARCA2 activ 9.7 | SMARCA2 conf inactive | VP16 Luc act 15
COc1ccc(NC2c3ccccc3C(=O)N2c2ccccn2)cc1Cl (stereo not drawn)	SMARCA2 activ 8.2 (no result: GalR3 antagonist) | SMARCA2 conf inactive | VP16 Luc act inactive
Cc1occc1C(=O)N/N=C/C=C\c1ccccc1[N+](=O)[O-]	SMARCA2 activ 8.9 | SMARCA2 conf inactive | VP16 Luc act inactive
COC(=O)c1cc(-c2ccccc2)c(=O)n2c1CCC2	none (no result: NR2E3 ag-1, GalR3 antagonist, NR2E3 ag-2)
CCCOc1cccc(C2C(C(=O)c3ccco3)=C(O)C(=O)N2CCN(CC)CC)c1 (stereo not drawn)	none
CC(=O)NC(Cc1ccccc1)P(=O)(O)O (stereo not drawn)	none (no result: NR2E3 ag-1, GalR3 antagonist, NR2E3 ag-2)
CCOc1ccc2nc(NC(=O)CSc3cn[nH]n3)sc2c1	SMARCA2 activ 12.0 | SMARCA2 conf 8.2 | VP16 Luc act 12.9
NC(=Nc1ccccc1)NC(=O)c1nc(Cl)c(N)nc1N	SMARCA2 activ 9.2 (no result: GalR3 antagonist) | SMARCA2 conf 27 | VP16 Luc act 11
C(=C\c1nc(-c2ccncc2)no1)/c1ccccc1	SMARCA2 activ 8.1 | SMARCA2 conf 8.1 | VP16 Luc act 5.3
O=C(c1ccc(N2CCCCC2)c([N+](=O)[O-])c1)N1CCN(S(=O)(=O)c2ccccc2)CC1	none
O=C(N/N=C/c1ccc(Cl)cc1Cl)c1n[nH]c2c1CCCC2	SMARCA2 activ 9.5 | SMARCA2 conf inactive | VP16 Luc act 8.0
CCOCCn1c(CN2CCCCC2)nc2c1c(=O)n(C)c(=O)n2C	SMARCA2 activ 8.1 (no result: GalR3 antagonist) | SMARCA2 conf inactive | VP16 Luc act inactive
CCOc1ccccc1CNC(=O)c1ccccc1NC(=O)C1=CSCCO1	none
c1ccc(OCc2nc(-c3cccs3)no2)cc1	SMARCA2 activ 11 | SMARCA2 conf 9.2 | VP16 Luc act 6.6
Cc1nc2ccc(S(=O)(=O)NCC(=O)NCc3ccc(F)cc3)cc2s1	none (no result: NR2E3 ag-1, GalR3 antagonist, NR2E3 ag-2)
O=C(OCC#CCSc1nnc(-c2ccc(F)cc2)o1)c1ccc(F)cc1	none (no result: NR2E3 ag-1, GalR3 antagonist, NR2E3 ag-2, SMARCA2 activ)
COc1ccc2c(=O)cc(-c3ccccc3F)oc2c1	SMARCA2 activ 9.9 | SMARCA2 conf 8.4 | VP16 Luc act 5.6
Cc1cc(C)cc(Cn2cc(CN3CC(N4CCCCC4)CS3(=O)=O)nn2)c1 (stereo not drawn)	SMARCA2 activ 8.2 (no result: NR2E3 ag-2) | SMARCA2 conf inactive | VP16 Luc act inactive
O=c1c2ccccc2sn1-c1cccc(Cl)c1	SMARCA2 activ 13 (no result: NR2E3 ag-2) | SMARCA2 conf inactive | VP16 Luc act inactive
O=C1c2cccc(NCCCNCCO)c2C(=O)c2cccc(NCCCNCCO)c21	SMARCA2 activ 28 (no result: NR2E3 ag-2) | SMARCA2 conf inactive | VP16 Luc act inactive
CN(Cc1ccccc1)S(=O)(=O)c1cccc(C(=O)OCc2cccc(C(F)(F)F)c2)c1	none (no result: NR2E3 ag-1, GalR3 antagonist, NR2E3 ag-2)

Assay outcomes deposited in PubChem by The Scripps Research Institute Molecular Screening Center.
